Measurements as given in ChEMBL document CHEMBL1143361, “Tetracyclic indole inhibitors of hepatitis C virus NS5B-polymerase” (Bioorg Med Chem Lett, 2009).
One block for each compound: values may come before it. The source made the active and inactive calls. No cut-off for these calls is given here.

Legend:
[1] = Protein binding in human plasma; type: ADME, cell-free; details: read-out: PPB (converted)
[2] = Inhibition of HCV NS5B Cdelta21 in presence of heterogenic template RNA; design: species or system Hepacivirus hominis
Outline: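 Purified NS5B enzyme (C-terminal 21-residue deletion) assayed with heterogenic template RNA. IC50 is the mean of at least two experiments.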

Hepatitis C virus = assay: Antiviral activity against Hepatitis C virus infected in human HUH7 cells by replicon assay; type: functional, organism-based, Hepacivirus hominis; details: Huh-7
Outline: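 Subgenomic HCV RNA replicon in HUH-7 cells, adapted from the Bartenschlager procedure, run in 10% fetal calf serum unless otherwise stated. EC50 is the mean of at least two experiments.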

[3] = Plasma clearance in rat; type: ADME, organism-based
Outline: (§1)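 Given as HCl or trifluoroacetate salts, intravenously (vehicle 20% DMSO/60% PEG400/20% H2O) and orally (vehicle PEG400); n = 3. AUC reported with the dose in mpk; oral bioavailability and plasma clearance are derived from these dosings.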

[4] = Ratio of drug level from liver to plasma in po dosed rat after 6 hrs; type: ADME, organism-based
Outline: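 Rats dosed orally; compound concentrations in liver and plasma measured 6 h after administration and expressed as a liver/plasma ratio.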

[5] = Intrinsic clearance in rat liver microsomes in presence of NADPH; type: ADME, Microsome
Outline: (§2)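 Incubated with liver microsomes (rat, dog, rhesus or human) in the presence of NADPH. Intrinsic clearance is expressed in ml/min/kg.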

[6] = AUC in dog; type: ADME, organism-based, Canis lupus familiaris; details: plasma; outline: as §1
[7] = Intrinsic clearance in dog liver microsomes in presence of NADPH; type: ADME, Canis lupus familiaris, Microsome; outline: as §2
[8] = Intrinsic clearance in human liver microsomes in presence of NADPH; type: ADME, Microsome; outline: as §2
[9] = Plasma clearance in dog; type: ADME, organism-based, Canis lupus familiaris; outline: as §1
[10] = Oral bioavailability in rat; type: ADME, organism-based; details: in vivo; outline: as §1
[11] = Intrinsic clearance in rhesus monkey liver microsomes in presence of NADPH; type: ADME, Macaca mulatta, Microsome; outline: as §2
[12] = AUC in rat; type: ADME, organism-based; details: plasma; outline: as §1
[13] = Oral bioavailability in dog; type: ADME, organism-based, Canis lupus familiaris; details: in vivo; outline: as §1
[14] = Fraction unbound in rat plasma; type: ADME, cell-free
[15] = Fraction unbound in human plasma; type: ADME, cell-free
[16] = Fraction unbound in dog plasma; type: ADME, cell-free, Canis lupus familiaris
Cytochrome P450 3A4 = Cytochrome P450 3A4 (Homo sapiens, UniProt P08684); assay: Inhibition of CYP3A4 in human liver microsomes; type: ADME, Microsome
[17] = target: T1, Nuclear receptor subfamily 1 group I member 2 (Homo sapiens, UniProt O75469); assay: Activity at human PXR at 10 uM by reporter gene assay
T1 sequence (O75469 whole entry): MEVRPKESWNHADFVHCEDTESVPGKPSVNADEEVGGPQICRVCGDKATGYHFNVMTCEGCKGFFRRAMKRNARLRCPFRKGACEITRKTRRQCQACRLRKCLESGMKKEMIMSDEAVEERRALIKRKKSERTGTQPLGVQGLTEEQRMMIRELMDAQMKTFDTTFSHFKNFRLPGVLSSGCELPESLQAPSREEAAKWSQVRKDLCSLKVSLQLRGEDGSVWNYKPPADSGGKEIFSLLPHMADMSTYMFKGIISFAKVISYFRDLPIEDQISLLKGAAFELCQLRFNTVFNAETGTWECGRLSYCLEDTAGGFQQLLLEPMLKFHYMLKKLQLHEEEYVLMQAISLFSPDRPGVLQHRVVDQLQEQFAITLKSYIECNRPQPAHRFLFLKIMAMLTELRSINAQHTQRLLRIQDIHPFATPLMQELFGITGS

Hepatocyte = assay: Metabolic stability in human hepatocytes after 4 hrs by HPLC; type: ADME, cell-based
Outline: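 [3H]-labelled compound incubated 4 h with human hepatocytes. Analysis by HPLC with radiochromatographic detection.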

[18] = Metabolic stability in po dosed rat assessed as biliary excretion; type: ADME, organism-based; details: bile, read-out: Stability
Canis familiaris = assay: Cardiotoxicity in anesthetized dogs assessed as prolongation of QT interval up to 10 mg/kg; type: toxicity, organism-based, Canis lupus familiaris; design: dose 10 mg/kg; details: dog, in vivo
[19] = Oral bioavailability in rhesus monkey; type: ADME, organism-based, Macaca mulatta; details: in vivo; outline: as §1
[20] = Plasma clearance in rhesus monkey; type: ADME, organism-based, Macaca mulatta; outline: as §1
[21] = Metabolic stability in po dosed rat assessed as urinary excretion; type: ADME, organism-based; details: urine, read-out: Stability
[22] = AUC in rhesus monkey; type: ADME, organism-based, Macaca mulatta; details: plasma; outline: as §1
Homo sapiens = organism: Homo sapiens; assay: Inhibition of human DNA polymerase
[23] = Metabolic stability in po dosed dog assessed as urinary excretion; type: ADME, organism-based, Canis lupus familiaris; details: urine, read-out: Stability

Cytochrome P450 3A4, sequence (P08684 whole entry): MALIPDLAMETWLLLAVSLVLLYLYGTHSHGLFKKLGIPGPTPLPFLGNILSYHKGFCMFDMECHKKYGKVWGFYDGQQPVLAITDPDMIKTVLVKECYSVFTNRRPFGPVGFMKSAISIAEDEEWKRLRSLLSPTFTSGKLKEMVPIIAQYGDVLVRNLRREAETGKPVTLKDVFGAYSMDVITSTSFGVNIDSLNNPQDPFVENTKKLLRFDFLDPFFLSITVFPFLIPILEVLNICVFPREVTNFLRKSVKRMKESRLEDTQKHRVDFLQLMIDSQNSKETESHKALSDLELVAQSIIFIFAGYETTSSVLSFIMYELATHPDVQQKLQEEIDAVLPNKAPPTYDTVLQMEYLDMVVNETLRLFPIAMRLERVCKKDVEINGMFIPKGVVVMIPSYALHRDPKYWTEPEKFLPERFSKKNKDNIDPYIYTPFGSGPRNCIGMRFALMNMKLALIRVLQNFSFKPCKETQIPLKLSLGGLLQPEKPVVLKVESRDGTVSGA

fraction unbound [1]: 0.029
IC50 [2]: 430 nM
SMILES: CN(C)C(=O)Cn1c(-c2ccccc2)c(C2CCCCC2)c2ccc(C(=O)O)cc21

EC50 (Hepatitis C virus): 1440 nM
IC50 [2]: 860 nM
SMILES: CN(C)CCN1Cc2ccccc2-c2c(C3CCCCC3)c3ccc(C(=O)O)cc3n2CCC1=O

clearance [3]: 12 mL/min/kg
Kp at 6 h [4]: 8
CLint scaled [5]: 16 mL/min/kg
AUC [6]: 17.6 µM·h
CLint scaled [7]: 8 mL/min/kg
CLint scaled [8]: 13 mL/min/kg
clearance [9]: 3 mL/min/kg
bioavailability [10]: 48%
CLint scaled [11]: 42 mL/min/kg
AUC [12]: 4 µM·h
EC50 (Hepatitis C virus): 170 nM
IC50 [2]: 60 nM
bioavailability [13]: 83%
fraction unbound [14]: 0.02
fraction unbound [15]: 0.02
fraction unbound [16]: 0.02
SMILES: CN(C)CC(=O)N1CCn2c(c(C3CCCCC3)c3ccc(C(=O)O)cc32)-c2ccc(F)cc2C1

EC50 (Hepatitis C virus): 410 nM
IC50 [2]: 130 nM
SMILES: CN(C)CCN1C(=O)Cn2c(c(C3CCCCC3)c3ccc(C(=O)O)cc32)-c2ccccc21

clearance [3]: 61 mL/min/kg
Activity (Cytochrome P450 3A4): Not Active
Activity [17]: Not Active
Kp at 6 h [4]: 16
CLint scaled [5]: 100 mL/min/kg
Stability (Hepatocyte): Stable
AUC [6]: 23 µM·h
CLint scaled [7]: 26 mL/min/kg
dose excreted [18]: 4%
CLint scaled [8]: 5 mL/min/kg
clearance [9]: 2.5 mL/min/kg
bioavailability [19]: 57%
bioavailability [10]: 31%
CLint scaled [11]: 51 mL/min/kg
clearance [20]: 22 mL/min/kg
dose excreted [21]: 1%
AUC [12]: 4.2 µM·h
IC50 [2]: 27 nM
bioavailability [13]: 74%
AUC [22]: 2 µM·h
fraction unbound [14]: 0.07
fraction unbound [15]: 0.03
Activity (Homo sapiens): inactive
dose excreted [23]: < 1%
fraction unbound [16]: 0.03
SMILES: CN(C)CCN1CCn2c(c(C3CCCCC3)c3ccc(C(=O)O)cc32)-c2ccccc2C1
Activity (Canis familiaris): Non-toxic

EC50 (Hepatitis C virus): 890 nM
IC50 [2]: 170 nM
SMILES: CN1CCn2c(c(C3CCCCC3)c3ccc(C(=O)O)cc32)-c2ccccc2C1

EC50 (Hepatitis C virus): 540 nM
IC50 [2]: 77 nM
SMILES: COc1ccc2c(c1)N(CCN(C)C)CCCn1c-2c(C2CCCCC2)c2ccc(C(=O)O)cc21

clearance [3]: 32 mL/min/kg
CLint scaled [5]: 43 mL/min/kg
AUC [6]: 18.7 µM·h
CLint scaled [7]: 6 mL/min/kg
CLint scaled [8]: 7 mL/min/kg
clearance [9]: 2.9 mL/min/kg
bioavailability [10]: 83%
CLint scaled [11]: 16 mL/min/kg
AUC [12]: 2.9 µM·h
EC50 (Hepatitis C virus): 290 nM
IC50 [2]: 55 nM
bioavailability [13]: 67%
SMILES: COc1ccc2c(c1)CN(C)CCn1c-2c(C2CCCCC2)c2ccc(C(=O)O)cc21

EC50 (Hepatitis C virus): 100 nM
IC50 [2]: 35 nM
SMILES: COc1ccc2c(c1)CN(CCN(C)C)CCn1c-2c(C2CCCCC2)c2ccc(C(=O)O)cc21

bioavailability [10]: 10%
AUC [12]: 0.2 µM·h
EC50 (Hepatitis C virus): 180 nM
IC50 [2]: 48 nM
SMILES: CCN(CC)C1CCN(C(=O)Cn2c(-c3ccc(Cl)cc3)c(C3CCCCC3)c3ccc(C(=O)O)cc32)CC1

EC50 (Hepatitis C virus): 220 nM
IC50 [2]: 130 nM
SMILES: CN(C)CC(=O)N1CCn2c(c(C3CCCCC3)c3ccc(C(=O)O)cc32)-c2ccccc2C1

IC50 [2]: 28 nM
SMILES: CN(C)CCN1CCn2c(c(C3CCCCC3)c3ccc(C(=O)O)cc32)-c2ccccc21

EC50 (Hepatitis C virus): 140 nM
IC50 [2]: 35 nM
SMILES: CN(C)CC1Cn2c(c(C3CCCCC3)c3ccc(C(=O)O)cc32)-c2ccccc2CN1C (racemic)

EC50 (Hepatitis C virus): 260 nM
IC50 [2]: 110 nM
SMILES: CN(C)CCN1Cc2ccccc2-c2c(C3CCCCC3)c3ccc(C(=O)O)cc3n2CC1=O

EC50 (Hepatitis C virus): 160 nM
IC50 [2]: 43 nM
SMILES: CN(C)CC1Cn2c(c(C3CCCCC3)c3ccc(C(=O)O)cc32)-c2ccccc2N1C (racemic)

EC50 (Hepatitis C virus): 13500 nM
IC50 [2]: 1920 nM
SMILES: CN(C)CC1CN(C)c2ccccc2-c2c(C3CCCCC3)c3ccc(C(=O)O)cc3n21 (racemic)

fraction unbound [1]: 0.003
EC50 (Hepatitis C virus): 18900 nM
IC50 [2]: 80 nM
SMILES: CN1Cc2ccccc2-c2c(C3CCCCC3)c3ccc(C(=O)O)cc3n2CC1=O
